Most compounds without a hit are left out; they make up all but 1.8% or so of the library.
TDP2 inh – blocks human TDP2 phosphodiesterase activity | recombinant TDP2, T5PNP hydrolysis, p-nitrophenol absorbance 415 nm | 370,000 compounds, 0.34% hits | O95551 | inhibition, % at 12.8 µM;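 active = inhibition above the mean of all tested compounds plus 3 SD, set per campaign, cut at about 25% in these data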;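 also: 0% = DMSO with enzyme and 100% = buffer with substrate but no TDP2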
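Material: recombinant human TDP2; quantity: TDP2 enzyme at 120 nM final; medium: Tris-HCl pH 7.5 with MgCl2; compound: single concentration, 12.8 µM nominal, with 1% DMSO; incubation: 2 h enzyme incubation at 37 °C; signal: epi absorbance; measure: percent inhibition; benchmarks: high control without enzyme, low control DMSO plus TDP2; repeats: singlicate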
UHRF1 MBD2 ctr – human UHRF1 methylated DNA binding inhibitors. Q96T88. UHRF1 binding to methylated oligo, TR-FRET. inhibition, % at 4.4 µM. 370,000 compounds, 0.75% hits; in the data active = inhibition above about 21%;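 also: UHRF1 SRA domain binding a hemimethylated CpG hairpin DNA probe; 0% = median of test compound wells and 100% = reference inhibitor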
Casp6 inh – caspase-6 (human) enzyme inhibition; P55212; purified caspase-6, Z-VEID-R110 cleavage fluorescence; inhibition, % at 12.5 µM; 350,000 compounds, 0.53% hits; AID 686996;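 active = mean inhibition across replicates at least about 35%, with every replicate also reaching that limit, limit read from the data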;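 also: 0% = median of neutral control wells and 100% = no fluorescence left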
NSD2 inh – NSD2 (human) methyltransferase inhibition | NSD2 peptide methylation, AlphaScreen, 120 min | inhibition, % at 12.5 µM | 310,000 compounds, 0.54% hits | AID 743445; in the data active = inhibition above about 50%
LEDGF integ inh – blocks HIV-1 LEDGF/p75-dependent DNA integration; TR-FRET IN-LEDGF/p75 DNA integration, Eu/Cy5; inhibition, % at 3.7 µM; 370,000 compounds, 0.64% hits; AID 743269;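 active = inhibition above the screen-wide mean plus 3 SD, cut at about 13% in these data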;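 also: signal is the Cy5 over europium emission ratio at 671 and 618 nm; 0% = plate median of compound wells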
MBD2 DNA inh – MBD2-methylated oligo binding inhibition; TR-FRET, MBD2 binding to methylated oligonucleotide; inhibition, % at 4.4 µM; AID 686964; 370,000 compounds, 0.31% hits; in the data active = inhibition above about 13%
Target sequence (Q9UBB5 whole entry, looked up): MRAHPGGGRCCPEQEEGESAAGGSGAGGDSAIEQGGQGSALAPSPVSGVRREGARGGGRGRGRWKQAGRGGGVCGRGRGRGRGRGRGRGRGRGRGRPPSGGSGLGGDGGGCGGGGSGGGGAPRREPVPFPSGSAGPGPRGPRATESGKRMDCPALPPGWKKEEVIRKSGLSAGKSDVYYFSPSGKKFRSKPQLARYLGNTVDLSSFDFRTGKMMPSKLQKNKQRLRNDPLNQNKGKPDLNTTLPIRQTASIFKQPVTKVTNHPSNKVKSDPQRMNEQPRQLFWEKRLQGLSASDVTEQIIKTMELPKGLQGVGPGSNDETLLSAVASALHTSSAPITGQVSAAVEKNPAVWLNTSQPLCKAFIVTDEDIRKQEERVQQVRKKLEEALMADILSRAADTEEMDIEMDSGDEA
TDP2 confirm – confirmation of human TDP2 inhibitors; shares compounds with TDP2 inh; recombinant human TDP2, absorbance read-out; inhibition, % at 12.8 µM; 1,100 compounds, 22% hits; AID 743263; in the data active = inhibition above about 25%;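 also: 0% = vehicle with enzyme and 100% = no enzyme buffer only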
* = called active by the depositor; . = not tested or not shown.

SMILES	TDP2 inh	UHRF1 MBD2 ctr	Casp6 inh	NSD2 inh	LEDGF integ inh	MBD2 DNA inh	TDP2 confirm
Cc1noc(C)c1S(=O)(=O)Nc1ccc2c(c1)C(=O)N([C@@H](C)CO)C[C@@H](C)[C@@H](CN(C)CC1CCCCC1)OCCCC[C@H](C)O2	.	.	-2	.	.	.	.
Cc1cccc(S(=O)(=O)N2CCCCN3[C@@H](CO)[C@@H](c4ccc(C#C[C@H](C)O)cc4)[C@@H]3C2)c1	.	.	-2	.	.	.	.
C=CCN1C=C2C(=O)C(C)(OC(=O)c3cccs3)C(=O)C=C2C=C1CCCC(=O)OC (stereo not drawn)	26*	-2	5	.	-2	-9	4
COc1cc2c(cc1OC)-c1cc3ccc4c(c3c[n+]1CC2)OCO4	26*	-67	7	.	5	-23	9
CC(=O)Nc1cccc(-c2nc3ccccc3o2)c1	12	-5	1	-1	5	-4	.
CS(=O)(=O)N1[C@@H]2c3ccc(-c4ccccc4F)c(=O)n3C[C@@H]2[C@@H](CO)[C@@H]1C(=O)NCC1CC1	.	.	1	.	.	.	.
CC1(C)CNc2cc(N)ccc2S1	38*	-2	4	.	13	-10	0
COCCNC(=O)[C@H]1[C@H](CO)[C@H]2Cn3c(ccc(-c4ccc(OC)cc4)c3=O)[C@@H]1N2C(=O)NC(C)C	.	.	-1	.	.	.	.
COc1ccc(CCn2c(N)c(C(=O)NCc3ccco3)c3nc4ccccc4nc32)cc1OC	25*	-10	.	.	-3	-7	26*
COc1cccc(-c2ccc3c(c2)[C@H]2[C@H](CCN2Cc2ccccc2OC)[C@H](CO)N3)c1	.	.	-1	.	.	.	.
O=C(C[C@@H]1CC[C@H]2[C@@H](COC[C@@H](O)CN2C(=O)c2ccccc2F)O1)N1CCN(c2ccccc2)CC1	.	.	2	.	.	.	.
C[C@@H]1CN([C@@H](C)CO)C(=O)c2cccc(NC(=O)Nc3ccc(F)cc3)c2O[C@H]1CN(C)C(=O)NC1CCCCC1	.	.	0	.	.	.	.
Cc1ccc(S(=O)(=O)c2c(N)n(CCCO)c3nc4ccccc4nc23)cc1	54*	2	.	-10	13	-6	-7
Cc1ccc(Cc2c(-c3cccc(Cl)c3)nc3ccc(C)cn23)cc1	3	16	-3	.	2	6	.
COc1cc(C2Nc3ccccc3C(=O)N2c2ccccc2)ccc1O (stereo not drawn)	29*	19	.	-2	6	10	5
O=C1NNC(c2ccccc2)=N/C1=C\c1ccccc1Cl	56*	-4	30	93*	5	-5	62*
Cc1ccccc1-n1ncc2c1CC(C)(C)CC2NC(=O)CCn1cncn1 (stereo not drawn)	82*	-2	-3	-1	2	4	5
S=C(Nc1ccc2nsnc2c1)N1CCCCCC1	62*	-3	56*	153*	5	-3	68*
CCCCn1c(N)c(N(CC(C)C)C(=O)c2cccc(OCc3ccccc3)c2)c(=O)[nH]c1=O	25*	2	2	-1	-1	-2	-4
COc1ccc(S(=O)(=O)N2CCCCN3[C@H](CO)[C@@H](c4ccc(C#CC5CC5)cc4)[C@@H]3C2)cc1	.	.	1	.	.	.	.
Cc1ccc(-n2nc(C)c3c2OC(N)=C(C#N)C3c2ccc(F)cc2)cc1 (stereo not drawn)	49*	-5	.	6	-1	0	0
C[C@@H]1CCCCO[C@@H](CN(C)C(=O)CCCN(C)C)[C@@H](C)CN([C@@H](C)CO)C(=O)c2cc(NC(=O)C3CCCCC3)ccc2O1	.	.	-8	.	.	.	.
CC1(C(=O)OCC(=O)Nc2cccc(S(=O)(=O)NC3=NCCCCC3)c2)CC1(Cl)Cl (stereo not drawn)	27*	-4	-2	0	-5	3	3
COc1cc(C(=O)N2CCN(C3CCCCC3)CC2)cc(OC)c1OC	25*	-3	-1	2	-2	-2	6
O=c1[nH]c(Nc2ccccc2)cc2ccccc12	69*	2	.	82*	37*	-4	66*
SMILES	TDP2 inh	UHRF1 MBD2 ctr	Casp6 inh	NSD2 inh	LEDGF integ inh	MBD2 DNA inh	TDP2 confirm
Cc1cnc(CNC(=O)CC2C(=O)NCCN2Cc2ccccc2F)cn1 (stereo not drawn)	1	0	0	3	2	2	.
COCC#Cc1ccc2c(c1)O[C@@H](CN(C)S(=O)(=O)c1ccc(OC)cc1)[C@H](C)CN([C@H](C)CO)S2(=O)=O	.	.	-1	.	.	.	.
CCOc1ccc2noc3c2c1C(=O)c1ccccc1-3	39*	-4	.	.	12	-11	34*
COc1ccc(OC)c(C(c2c(C)[nH][nH]c2=O)c2c(C)[nH][nH]c2=O)c1	50*	-6	5	0	0	-6	8
Cc1ccc(NC(=O)CCNC(=O)c2ccco2)cc1	-8	3	.	-3	-2	-4	.
O=C(O)C(Cc1c[nH]c2ccccc12)NS(=O)(=O)c1ccc(F)cc1 (stereo not drawn)	28*	0	0	-2	-4	0	-1
C[C@@H]1CN([C@H](C)CO)C(=O)c2cccc(NS(=O)(=O)c3cccs3)c2O[C@@H]1CN(C)S(=O)(=O)c1cccs1	.	.	0	.	.	.	.
O=C(NC(=O)c1ccccc1O)c1ccc2c(c1)CCO2	25*	-2	6	3	-1	4	2
O=C(COC(=O)c1ccc2c(=O)n3c(nc2c1)CCC3)NC1CCS(=O)(=O)C1 (stereo not drawn)	5	0	.	-2	2	-1	.
CC(=O)Oc1c(/C=C(\C#N)C(N)=O)[nH]c2ccccc12	32*	-15	18	8	8	-7	-1
COc1ccc2c(c1)C(=O)[C@H](O)[C@@H](c1ccc(OC)c(Br)c1)O2	-6	-4	0	.	1	3	.
Cc1cnc(CNC(=O)CC2C(=O)NCCN2Cc2cccc(F)c2F)cn1 (stereo not drawn)	25*	0	-5	2	1	0	-3
CCOC(=O)c1sc(NC(=O)CNCc2ccccn2)c(C(=O)OCC)c1C	26*	4	2	0	0	3	0
O=C(Cc1ccccc1)NN1C(=O)/C(=C/c2ccc(C(=O)O)cc2)SC1=S	26*	-1	69*	-1	0	-1	5
CCOC(=O)C1CC(=O)c2ccccc2C1c1ccccc1 (stereo not drawn)	-6	-1	1	.	0	3	.
CCCC(=O)Nc1ccc2c(c1)OC[C@H](C)N(Cc1cncnc1)C[C@H](C)[C@@H](OC)CN(C)C2=O	.	.	1	.	.	.	.
CCC(CC)C1C(C#N)=C(N)Oc2cc(C)oc(=O)c21 (stereo not drawn)	2	-3	.	0	-3	-1	.

Bioassay records as filed in PubChem.
